Laboratory results from ChEMBL document CHEMBL1140764, “Chromen-based TNF-alpha converting enzyme (TACE) inhibitors: design, synthesis, and biological evaluation” (Bioorg Med Chem, 2008).

Columns and labels:
[1] = biological target: Disintegrin and metalloproteinase domain-containing protein 17 (Homo sapiens, UniProt P78536); assay: Inhibition of human TACE
[2] = biological target: 72 kDa type IV collagenase (Homo sapiens, UniProt P08253); assay: Inhibition of human recombinant MMP2
Outline: (§1)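 Recombinant human MMP-2 or MMP-9 catalytic domain with fluorogenic quenched peptide Mca-Pro-Leu-Gly-Leu-Dpa-Ala-Arg-NH2. Cleavage releases Mca. Fluorescence read at excitation 324, emission 420, and the rate of emission change is taken as enzyme activity. IC50 values are means of three experiments.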

[3] = biological target: Matrix metalloproteinase-9 (Homo sapiens, UniProt P14780); assay: Inhibition of human recombinant MMP9; outline: as §1
RAW264.7 [4] = assay: Inhibition of TNFalpha production in mouse RAW264.7 cells after 24 hrs by ELISA; type: functional, cell-based; conditions: RAW264.7, 24 h
Outline: (§2)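 RAW264.7 cells cultured with inhibitors for 24 h. Secreted TNF-α in culture supernatant quantified by ELISA following the kit instructions. IC50 values are means of three experiments; line 3 is the single-concentration 10 μM result.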

RAW264.7 [5] = assay: Inhibition of NO production in mouse RAW264.7 cells at 10 uM after 24 hrs by ELISA; type: functional, cell-based; conditions: in the assay text read “by Griess assay” for “by ELISA”
Outline: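 RAW264.7 cells cultured with inhibitors for 24 h. NO2- accumulation in medium taken as NO output: supernatant mixed 1:1 with Griess reagent (1% sulfanilamide, 0.1% naphthylethylenediamine dihydrochloride, 2% phosphoric acid), 10 min at room temperature, absorbance at 540 nm against a NaNO2 standard curve. Single concentration 10 μM. Means of three experiments.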

RAW264.7 [6] = assay: Inhibition of TNFalpha production in mouse RAW264.7 cells at 10 uM after 24 hrs by ELISA; type: functional, cell-based; outline: as §2

Sequence of Matrix metalloproteinase-9 (P14780 whole entry): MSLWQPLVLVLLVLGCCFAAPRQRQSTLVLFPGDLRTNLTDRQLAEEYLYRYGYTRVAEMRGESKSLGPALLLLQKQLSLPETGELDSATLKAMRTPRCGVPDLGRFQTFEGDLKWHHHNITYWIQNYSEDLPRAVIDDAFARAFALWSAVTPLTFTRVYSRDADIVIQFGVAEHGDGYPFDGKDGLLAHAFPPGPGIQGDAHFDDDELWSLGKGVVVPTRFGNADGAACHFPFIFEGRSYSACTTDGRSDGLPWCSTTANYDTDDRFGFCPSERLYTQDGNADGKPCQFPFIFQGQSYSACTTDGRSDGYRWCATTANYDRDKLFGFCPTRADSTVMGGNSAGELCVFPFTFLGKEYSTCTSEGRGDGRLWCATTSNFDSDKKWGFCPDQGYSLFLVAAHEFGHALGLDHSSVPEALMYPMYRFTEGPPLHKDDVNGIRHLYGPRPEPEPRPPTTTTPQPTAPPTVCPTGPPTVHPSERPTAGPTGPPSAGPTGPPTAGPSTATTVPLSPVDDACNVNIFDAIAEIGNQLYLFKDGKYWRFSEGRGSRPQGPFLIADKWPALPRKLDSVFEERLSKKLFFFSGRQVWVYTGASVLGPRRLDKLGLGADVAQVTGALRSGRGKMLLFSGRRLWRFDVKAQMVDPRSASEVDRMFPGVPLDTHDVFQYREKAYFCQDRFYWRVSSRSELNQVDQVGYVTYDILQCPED
Sequence of Disintegrin and metalloproteinase domain-containing protein 17 (P78536 whole entry, the tested form may be a part): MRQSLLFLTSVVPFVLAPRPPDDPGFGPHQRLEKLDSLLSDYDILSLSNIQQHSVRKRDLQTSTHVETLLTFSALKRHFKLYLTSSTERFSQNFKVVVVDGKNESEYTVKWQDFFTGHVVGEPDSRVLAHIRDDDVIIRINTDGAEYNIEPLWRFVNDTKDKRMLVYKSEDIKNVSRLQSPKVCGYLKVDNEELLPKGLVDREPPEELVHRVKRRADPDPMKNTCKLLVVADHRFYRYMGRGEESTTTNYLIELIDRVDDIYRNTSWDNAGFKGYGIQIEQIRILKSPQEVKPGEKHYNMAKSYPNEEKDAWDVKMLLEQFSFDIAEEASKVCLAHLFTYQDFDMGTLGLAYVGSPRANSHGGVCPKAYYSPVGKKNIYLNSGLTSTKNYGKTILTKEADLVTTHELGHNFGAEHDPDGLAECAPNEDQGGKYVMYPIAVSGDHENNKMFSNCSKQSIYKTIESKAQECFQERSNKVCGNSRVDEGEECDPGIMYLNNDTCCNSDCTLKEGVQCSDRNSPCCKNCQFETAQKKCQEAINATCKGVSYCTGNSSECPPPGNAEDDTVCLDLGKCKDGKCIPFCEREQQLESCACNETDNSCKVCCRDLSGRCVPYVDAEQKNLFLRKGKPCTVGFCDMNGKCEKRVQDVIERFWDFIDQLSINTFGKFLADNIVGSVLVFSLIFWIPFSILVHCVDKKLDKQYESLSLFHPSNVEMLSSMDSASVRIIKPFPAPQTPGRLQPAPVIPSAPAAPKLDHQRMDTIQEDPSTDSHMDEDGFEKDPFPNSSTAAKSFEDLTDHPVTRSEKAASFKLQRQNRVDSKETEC
Sequence of 72 kDa type IV collagenase (P08253 whole entry, the tested form may be a part): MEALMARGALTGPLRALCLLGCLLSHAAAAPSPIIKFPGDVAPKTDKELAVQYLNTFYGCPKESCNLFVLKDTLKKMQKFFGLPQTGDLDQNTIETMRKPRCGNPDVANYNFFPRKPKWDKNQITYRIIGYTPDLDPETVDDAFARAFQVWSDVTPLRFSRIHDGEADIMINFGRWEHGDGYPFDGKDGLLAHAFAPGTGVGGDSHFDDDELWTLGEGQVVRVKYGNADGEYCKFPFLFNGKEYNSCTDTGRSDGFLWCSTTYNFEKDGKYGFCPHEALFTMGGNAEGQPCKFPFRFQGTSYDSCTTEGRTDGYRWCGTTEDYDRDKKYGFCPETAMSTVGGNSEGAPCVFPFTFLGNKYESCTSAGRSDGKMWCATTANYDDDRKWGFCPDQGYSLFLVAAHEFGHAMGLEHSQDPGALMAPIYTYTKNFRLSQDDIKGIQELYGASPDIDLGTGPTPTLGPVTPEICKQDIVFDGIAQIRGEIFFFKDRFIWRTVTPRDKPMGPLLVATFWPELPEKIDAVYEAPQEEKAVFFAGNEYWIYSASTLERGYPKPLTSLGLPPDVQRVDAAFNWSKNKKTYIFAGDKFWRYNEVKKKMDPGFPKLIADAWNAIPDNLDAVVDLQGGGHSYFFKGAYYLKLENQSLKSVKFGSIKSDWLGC

| Compound | IC50 [1] [nM] | IC50 [2] [nM] | IC50 [3] [nM] | IC50 (RAW264.7 [4]) [nM] | IC50 (RAW264.7 [5]) | IC50 (RAW264.7 [6]) |
| --- | --- | --- | --- | --- | --- | --- |
| Cc1ccc2oc(=O)c(CC(C)C(=O)NO)cc2c1 (configuration not stated) | 3 | 1040 | > 10000 | 320 | Not Active |  |
| C/C=C/C=C\C=C1\C=C(CCC(=O)NO)C(=O)OC1 | 28 | 6 | 23 | 8800 | Not Active |  |
| O=C(CCc1cc2ccccc2oc1=O)NO | 150 | 200 | 1410 | 5640 | Not Active |  |
| COc1ccc2oc(=O)c(CCC(=O)NO)cc2c1 | 110 | 590 | 5660 | 2210 | Not Active |  |
| Cc1ccc2oc(=O)c(CC(Cc3ccccc3)C(=O)NO)cc2c1 (configuration not stated) | 5 |  |  | 540 | Not Active |  |
| Cc1ccc2oc(=O)c(CCC(=O)NO)cc2c1 | 60 | 230 | 3050 | 1300 | Not Active |  |
| CC(C)(C)c1ccc2oc(=O)c(CCC(=O)NO)cc2c1 | 12400 |  |  |  | Not Active | Not Active |
| C=CCC(Cc1cc2cc(C)ccc2oc1=O)C(=O)NO (configuration not stated) | 30 |  |  | 520 | Not Active |  |
| O=C(CCc1cc2cc(Cl)ccc2oc1=O)NO | 550 | 1470 | 16400 | 25600 | Not Active |  |
| O=C(CCc1cc2cc(Br)ccc2oc1=O)NO | 840 | 860 | 24500 | 13000 | Not Active |  |
| COc1ccc2oc(=O)c(CC(C)C(=O)NO)cc2c1 (configuration not stated) | 36 |  |  | 220 | Not Active |  |
